# Measured values from paper PMC5532717 (ACS Central Science, 2017).
# Experiments:
# GAA = GAA (Homo sapiens, UniProt P10253); experiment: Competitive ABPP against probe 13 in fibroblast lysates, pH 4; format: biochemical; conditions: pH 4, preincubation 15, 30 or 60 min
# Summary of the method: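 Human normal dermal fibroblast homogenate (17.6 μg total protein) in 150 mM McIlvaine buffer for 5 min on ice, at pH 4 for GAA and pH 7 for GANAB. Exposed to test compound for 15, 30 or 60 min at 37 °C, then labeled with Cy5 aziridine probe 13 for 30 min at 37 °C. Denatured at 98 °C, 10% SDS–PAGE, Cy5 in-gel fluorescence scan.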
# [1] = Solvolytic stability in McIlvaine buffer pH 4.0 by NMR; format: physicochemical; conditions: McIlvaine buffer pH 4.0, room temperature, 24 h, 1H NMR
# GBA2 [2] = biological target: T1, GBA2 (Homo sapiens, UniProt Q9HCG7); experiment: Competitive ABPP against β-glucosidase probe 14, GBA2+ HEK293T lysate; format: biochemical; conditions: 5 from 30 to 0 μM, 1 h at 37 °C, pH 5.8
# T1 sequence (Q9HCG7 1-927): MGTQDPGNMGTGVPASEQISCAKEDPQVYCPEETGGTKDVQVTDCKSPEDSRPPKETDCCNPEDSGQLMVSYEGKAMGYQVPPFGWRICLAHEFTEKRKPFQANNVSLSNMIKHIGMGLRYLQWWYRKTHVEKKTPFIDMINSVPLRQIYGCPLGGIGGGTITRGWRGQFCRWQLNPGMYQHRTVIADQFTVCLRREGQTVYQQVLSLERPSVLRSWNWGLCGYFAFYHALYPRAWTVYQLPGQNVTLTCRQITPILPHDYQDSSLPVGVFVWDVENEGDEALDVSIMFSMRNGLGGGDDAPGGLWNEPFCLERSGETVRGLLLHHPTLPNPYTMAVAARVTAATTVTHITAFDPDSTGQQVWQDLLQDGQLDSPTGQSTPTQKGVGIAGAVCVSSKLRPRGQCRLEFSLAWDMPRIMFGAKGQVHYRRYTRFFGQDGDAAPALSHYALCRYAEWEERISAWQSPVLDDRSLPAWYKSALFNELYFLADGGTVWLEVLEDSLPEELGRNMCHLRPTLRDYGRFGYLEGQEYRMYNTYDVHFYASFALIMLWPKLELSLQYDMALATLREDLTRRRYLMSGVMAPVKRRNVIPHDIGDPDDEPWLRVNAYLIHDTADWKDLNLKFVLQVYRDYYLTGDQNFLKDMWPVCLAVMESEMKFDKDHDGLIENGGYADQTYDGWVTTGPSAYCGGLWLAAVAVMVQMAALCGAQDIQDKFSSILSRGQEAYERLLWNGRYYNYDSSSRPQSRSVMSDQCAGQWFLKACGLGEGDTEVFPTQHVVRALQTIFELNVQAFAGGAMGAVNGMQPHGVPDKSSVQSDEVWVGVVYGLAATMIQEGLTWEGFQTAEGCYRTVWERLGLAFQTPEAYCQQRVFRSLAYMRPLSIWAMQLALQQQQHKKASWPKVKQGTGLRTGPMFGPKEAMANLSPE
# GANAB = biological target: T2, GANAB (Mus musculus, UniProt Q8BHN3); experiment: Competitive ABPP against probe 13 in mouse gastrointestinal lysate; format: biochemical; conditions: mouse intestine lysate, 1 h at 37 °C
# T2 sequence (Q8BHN3 33-944): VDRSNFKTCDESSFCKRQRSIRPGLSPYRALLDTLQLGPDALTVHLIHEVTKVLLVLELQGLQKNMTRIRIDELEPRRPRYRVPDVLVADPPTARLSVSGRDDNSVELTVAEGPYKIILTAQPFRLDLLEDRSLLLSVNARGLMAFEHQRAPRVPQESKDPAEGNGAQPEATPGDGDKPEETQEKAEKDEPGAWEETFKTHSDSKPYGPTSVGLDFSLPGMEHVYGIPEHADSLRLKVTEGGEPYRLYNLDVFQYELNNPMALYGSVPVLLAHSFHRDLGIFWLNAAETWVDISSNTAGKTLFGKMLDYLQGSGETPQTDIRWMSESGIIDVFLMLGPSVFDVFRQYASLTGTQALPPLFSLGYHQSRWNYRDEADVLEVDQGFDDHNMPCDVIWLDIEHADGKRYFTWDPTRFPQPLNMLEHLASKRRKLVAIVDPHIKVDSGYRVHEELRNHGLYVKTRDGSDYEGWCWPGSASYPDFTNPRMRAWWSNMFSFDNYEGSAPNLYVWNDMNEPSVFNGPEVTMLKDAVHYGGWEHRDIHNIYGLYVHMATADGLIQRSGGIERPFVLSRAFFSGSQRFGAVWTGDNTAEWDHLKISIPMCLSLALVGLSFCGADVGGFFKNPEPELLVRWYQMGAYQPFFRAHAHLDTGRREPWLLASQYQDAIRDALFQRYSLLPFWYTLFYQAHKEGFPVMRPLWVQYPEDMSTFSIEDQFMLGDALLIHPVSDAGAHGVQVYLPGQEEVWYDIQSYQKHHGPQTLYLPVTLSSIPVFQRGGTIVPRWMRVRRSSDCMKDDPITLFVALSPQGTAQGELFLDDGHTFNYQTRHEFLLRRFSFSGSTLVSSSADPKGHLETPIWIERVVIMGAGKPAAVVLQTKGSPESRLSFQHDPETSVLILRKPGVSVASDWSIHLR
# T2 sequence (O08795 15-521 partner): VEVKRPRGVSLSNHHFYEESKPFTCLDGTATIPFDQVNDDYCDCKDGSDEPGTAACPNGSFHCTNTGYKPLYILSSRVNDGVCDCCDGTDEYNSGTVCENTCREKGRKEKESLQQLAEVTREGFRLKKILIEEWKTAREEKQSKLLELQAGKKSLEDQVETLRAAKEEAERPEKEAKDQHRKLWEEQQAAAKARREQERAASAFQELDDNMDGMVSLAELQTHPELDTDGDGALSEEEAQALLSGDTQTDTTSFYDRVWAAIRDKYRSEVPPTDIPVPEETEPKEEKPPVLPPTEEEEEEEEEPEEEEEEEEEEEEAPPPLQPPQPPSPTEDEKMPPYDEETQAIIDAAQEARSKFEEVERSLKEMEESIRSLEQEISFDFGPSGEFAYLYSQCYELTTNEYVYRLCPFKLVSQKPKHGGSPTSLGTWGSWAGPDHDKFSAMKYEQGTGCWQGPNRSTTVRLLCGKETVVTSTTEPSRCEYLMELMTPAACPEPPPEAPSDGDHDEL
# Summary of the method: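 Mixed mouse duodenum, jejunum and ileum homogenates were made in 25 mM potassium phosphate pH 6.5 with protease inhibitors (40 μg protein). Held 5 min on ice in McIlvaine buffer pH 4 or 7. Incubated 1 h at 37 °C with test compound (final 150 to 0.005 μM, plus 0), then probe 13 for 30 min at 37 °C. Boiled in Laemmli buffer, 10% SDS–PAGE, Cy5 fluorescence scan.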
# GBA2 [3] = biological target: T1, GBA2; experiment: In vitro apparent IC50, GBA2 overexpressing HEK293T lysate, 4-MU-β-Glc; format: biochemical
# Summary of the method: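 The enzyme source was GBA2-overexpressing HEK293T lysate or recombinant human GAA. It was preincubated 30 min at 37 °C with a range of test compound concentrations, then transferred into 4-MU glucoside substrate mixture to measure residual activity. Quenched with 1 M NaOH–glycine pH 10.3; 4-MU fluorescence at λex 366/λem 445 nm. Apparent IC50 is the mean of three technical replicates.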
smiles,measurement,setting,value
"O=S1(=O)O[C@@H]2[C@H](O)[C@@H](O)[C@H](O)[C@@H](CO)[C@@H]2O1 [Compound 5, 1,6-epi-cyclophellitol cyclosulfate]",inhibition of probe 13 labeling of GAA,GAA,time dependent inhibition
same,solvolytic stability (spontaneous hydrolysis),[1],no spontaneous hydrolysis
same,inhibition of probe 14 labeling of GBA2,GBA2 [2],no inhibition
same,inhibition of probe 13 labeling of GANAB,GANAB,inhibited
same,IC50,GBA2 [3],> 100 µM
